# Assay results published in ChEMBL document CHEMBL1152843, “Synthesis of new series of 5,6-dihydro-4H-1,2-oxazines via hetero Diels-Alder reaction and evaluation of antimicrobial activity” (2009).
# How the values were obtained:
# Type in all cases: functional
# Pseudomonas aeruginosa [1] = test: Antibacterial activity against Pseudomonas aeruginosa MTCC 1688 at 20 ug after 24 hrs by cup diffusion method; conditions: MTCC 1688, 24 h, read-out: IZ
# In short: (§1)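 Agar cup diffusion. Plates of sterile medium in 9 cm dishes were seeded with 1 × 10⁵ cfu of bacteria, with the suspension adjusted to at least 1 × 10⁵ cfu/ml in nutrient broth. Compound in DMF was placed in 5 mm cups and pre-diffused for 1 h. Plates were incubated at 37 °C for 24 h and the inhibition zone measured in mm. DMF served as negative control.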
# Aspergillus flavus [2] = test: Antifungal activity against Aspergillus flavus after 48 hrs by cup diffusion method
# Aspergillus niger [3] = test: Antifungal activity against Aspergillus niger after 48 hrs by cup diffusion method
# Staphylococcus aureus [4] = test: Antibacterial activity against Staphylococcus aureus MTCC 737 at 20 ug after 24 hrs by cup diffusion method; conditions: MTCC 737, 24 h, read-out: IZ; in short: as §1
# Klebsiella pneumoniae [5] = test: Antibacterial activity against Klebsiella pneumoniae […] at 20 ug after 24 hrs by cup diffusion method; conditions: read-out: IZ; in short: as §1
# Fusarium verticillioides [6] = test: Antifungal activity against Fusarium moniliforme after 48 hrs by cup diffusion method
# Fusarium verticillioides [7] = test: Antifungal activity against Fusarium moniliforme at 20 ug after 48 hrs by cup diffusion method; conditions: read-out: IZ
# In short: (§2)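 Cup diffusion on 9 cm plates seeded with 1 × 10⁶ cfu of fungi, with spores adjusted to at least 1 × 10⁶ cfu/ml in potato dextrose broth. Compound in DMF was placed in 5 mm agar cups and left 1 h to diffuse. Plates were incubated at 28 °C for 48 h and the inhibition zone read in mm. DMF was the negative control.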
# Aspergillus flavus [8] = test: Antifungal activity against Aspergillus flavus at 20 ug after 48 hrs by cup diffusion method; conditions: read-out: IZ; in short: as §2
# Staphylococcus aureus [9] = test: Antibacterial activity against Staphylococcus aureus MTCC 737 after 24 hrs by cup diffusion method; conditions: MTCC 737, 24 h
# Escherichia coli [10] = test: Antibacterial activity against Escherichia coli MTCC 443 after 24 hrs by cup diffusion method; conditions: MTCC 443, 24 h
# Fusarium oxysporum [11] = test: Antifungal activity against Fusarium oxysporum at 20 ug after 48 hrs by cup diffusion method; conditions: read-out: IZ; in short: as §2
# Aspergillus niger [12] = test: Antifungal activity against Aspergillus niger at 20 ug after 48 hrs by cup diffusion method; conditions: read-out: IZ; in short: as §2
# Escherichia coli [13] = test: Antibacterial activity against Escherichia coli MTCC 443 at 20 ug after 24 hrs by cup diffusion method; conditions: MTCC 443, 24 h, read-out: IZ; in short: as §1
# Pseudomonas aeruginosa [14] = test: Antibacterial activity against Pseudomonas aeruginosa MTCC 1688 after 24 hrs by cup diffusion method; conditions: MTCC 1688, 24 h
# Klebsiella pneumoniae [15] = test: Antibacterial activity against Klebsiella pneumoniae […] after 24 hrs by cup diffusion method
# Fusarium oxysporum [16] = test: Antifungal activity against Fusarium oxysporum after 48 hrs by cup diffusion method
SMILES,MIC (Aspergillus flavus [2]),MIC (Aspergillus niger [3]),MIC (Fusarium verticillioides [6]),MIC (Staphylococcus aureus [9]),MIC (Escherichia coli [10]),MIC (Pseudomonas aeruginosa [14]),MIC (Klebsiella pneumoniae [15]),MIC (Fusarium oxysporum [16]),zone of inhibition at 20 µg/disc (Pseudomonas aeruginosa [1]),zone of inhibition at 20 µg/disc (Staphylococcus aureus [4]),zone of inhibition at 20 µg/disc (Klebsiella pneumoniae [5]),zone of inhibition at 20 µg/disc (Fusarium verticillioides [7]),zone of inhibition at 20 µg/disc (Aspergillus flavus [8]),zone of inhibition at 20 µg/disc (Fusarium oxysporum [11]),zone of inhibition at 20 µg/disc (Aspergillus niger [12]),zone of inhibition at 20 µg/disc (Escherichia coli [13])
N#CC1CCC(c2ccc3c(c2)CCC3)=NO1 (centres undefined),40 µg/mL,35 µg/mL,40 µg/mL,15 µg/mL,25 µg/mL,15 µg/mL,20 µg/mL,35 µg/mL,31.5 mm,17.7 mm,23.8 mm,13.5 mm,9.5 mm,17.7 mm,10.7 mm,15.5 mm
COc1ccc(C2=NOC(Cc3ccc4c(c3)OCO4)CC2)cc1OC (centres undefined),40 µg/mL,40 µg/mL,35 µg/mL,10 µg/mL,25 µg/mL,20 µg/mL,15 µg/mL,30 µg/mL,14.1 mm,16.5 mm,17.5 mm,11.2 mm,8.12 mm,15.8 mm,7.75 mm,8.12 mm
COc1ccc(C2=NOC(CO)CC2)cc1OC (centres undefined),40 µg/mL,40 µg/mL,35 µg/mL,20 µg/mL,35 µg/mL,20 µg/mL,25 µg/mL,30 µg/mL,10.5 mm,7.66 mm,14.5 mm,10.8 mm,8.5 mm,16.5 mm,7.83 mm,8.5 mm
Cc1ccc(C2=NOC(CO)CC2)cc1C (centres undefined),35 µg/mL,30 µg/mL,35 µg/mL,15 µg/mL,25 µg/mL,25 µg/mL,20 µg/mL,25 µg/mL,12.8 mm,14.8 mm,17.7 mm,14.7 mm,8.66 mm,19.8 mm,10.7 mm,13.7 mm

# These reach a lower MIC (Aspergillus flavus [2]). Values come first.
MIC (Aspergillus flavus [2]),MIC (Aspergillus niger [3]),MIC (Fusarium verticillioides [6]),MIC (Staphylococcus aureus [9]),MIC (Escherichia coli [10]),MIC (Pseudomonas aeruginosa [14]),MIC (Klebsiella pneumoniae [15]),MIC (Fusarium oxysporum [16]),SMILES,zone of inhibition at 20 µg/disc (Pseudomonas aeruginosa [1]),zone of inhibition at 20 µg/disc (Staphylococcus aureus [4]),zone of inhibition at 20 µg/disc (Klebsiella pneumoniae [5]),zone of inhibition at 20 µg/disc (Fusarium verticillioides [7]),zone of inhibition at 20 µg/disc (Aspergillus flavus [8]),zone of inhibition at 20 µg/disc (Fusarium oxysporum [11]),zone of inhibition at 20 µg/disc (Aspergillus niger [12]),zone of inhibition at 20 µg/disc (Escherichia coli [13])
30 µg/mL,30 µg/mL,35 µg/mL,20 µg/mL,35 µg/mL,20 µg/mL,25 µg/mL,25 µg/mL,OCC1CCC(c2ccc3c(c2)CCC3)=NO1 (centres undefined),13.7 mm,10.7 mm,17.7 mm,13.7 mm,9.83 mm,18.8 mm,7.66 mm,10.5 mm
15 µg/mL,20 µg/mL,25 µg/mL,10 µg/mL,20 µg/mL,20 µg/mL,15 µg/mL,15 µg/mL,CCOC(=O)C1CCC(c2ccc(C)c(C)c2)=NO1 (centres undefined),12.8 mm,17.8 mm,16.7 mm,16.7 mm,12.7 mm,19.8 mm,11.5 mm,13.5 mm
15 µg/mL,20 µg/mL,15 µg/mL,10 µg/mL,20 µg/mL,15 µg/mL,10 µg/mL,10 µg/mL,COc1ccc(C2=NOC(CCl)CC2)cc1 (centres undefined),29.5 mm,14.7 mm,17.7 mm,25.2 mm,21.7 mm,29.7 mm,19.5 mm,9.5 mm
10 µg/mL,15 µg/mL,20 µg/mL,20 µg/mL,30 µg/mL,20 µg/mL,25 µg/mL,10 µg/mL,CCOC(=O)C1CCC(c2ccc3c(c2)CCC3)=NO1 (centres undefined),13.4 mm,18.7 mm,13.5 mm,32.8 mm,28.5 mm,36.5 mm,26.7 mm,10.7 mm
10 µg/mL,15 µg/mL,20 µg/mL,15 µg/mL,30 µg/mL,20 µg/mL,20 µg/mL,10 µg/mL,Cc1ccc(C2=NOC(Cc3ccc4c(c3)OCO4)CC2)cc1C (centres undefined),11 mm,21.3 mm,15.5 mm,22.8 mm,18.8 mm,25.3 mm,15.7 mm,11.5 mm
